Measured values from ChEMBL document CHEMBL4371053, “A novel tetrazole analogue of resveratrol is a potent anticancer agent” (Bioorg Med Chem Lett, 2019).

Key:
UO-31 = experiment: Growth inhibition of human UO31 cells incubated for 48 hrs by sulforhodamine B assay; type: functional; conditions: UO-31, 48 h
In short: (§1)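 NCI-60 screen run per Rubinstein protocol. Sulforhodamine B optical density was read before and after 48 h exposure to compound or vehicle. The single-dose pass at 10⁻⁵ M reported percent growth relative to vehicle control and time-zero cell number. The five-dose follow-up used 10⁻⁴ to 10⁻⁸ M, giving GI₅₀ as the molar concentration causing 50% growth inhibition.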

IGROV-1 = experiment: Growth inhibition of human IGROV1 cells incubated for 48 hrs by sulforhodamine B assay; type: functional; conditions: IGROV-1, 48 h
In short: (§2)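 NCI-60 five-dose study at 10⁻⁴, 10⁻⁵, 10⁻⁶, 10⁻⁷ and 10⁻⁸ M, 48 h incubation. Growth determined from sulforhodamine B optical density before and after exposure, relative to vehicle control and time-zero counts. GI₅₀ is the molar concentration giving 50% growth inhibition.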

A498 = experiment: Growth inhibition of human A498 cells at 10 uM after 48 hrs by sulforhodamine B assay relative to control; type: functional; conditions: A498, 48 h, values are per cent of control
In short: (§3)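 NCI-60 single-dose screen. Cells exposed to 10⁻⁵ M or to vehicle for 48 h. Growth measured by sulforhodamine B optical density before and after exposure. Reported as percent growth relative to vehicle control and to time-zero cell number; negative values indicate cell kill.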

RPMI-8226 = experiment: Growth inhibition of human RPMI8226 cells incubated for 48 hrs by sulforhodamine B assay; type: functional; conditions: RPMI-8226, 48 h; in short: as §2
COLO 205 = experiment: Growth inhibition of human COLO205 cells incubated for 48 hrs by sulforhodamine B assay; type: functional; conditions: COLO 205, 48 h; in short: as §2
ACHN = experiment: Growth inhibition of human ACHN cells incubated for 48 hrs by sulforhodamine B assay; type: functional; in short: as §2
MDA-MB-231 = experiment: Growth inhibition of human MDA-MB-231 cells incubated for 48 hrs by sulforhodamine B assay; type: functional; conditions: MDA-MB-231, 48 h; in short: as §2
SF-295 = experiment: Growth inhibition of human SF295 cells incubated for 48 hrs by sulforhodamine B assay; type: functional; conditions: SF-295, 48 h; in short: as §2
786-0 = experiment: Growth inhibition of human 786-0 cells incubated for 48 hrs by sulforhodamine B assay; type: functional; conditions: 786-0, 48 h; in short: as §2
NCI-H23 = experiment: Growth inhibition of human NCI-H23 cells incubated for 48 hrs by sulforhodamine B assay; type: functional; conditions: NCI-H23, 48 h; in short: as §2
SK-MEL-2 = experiment: Growth inhibition of human SK-MEL-2 cells incubated for 48 hrs by sulforhodamine B assay; type: functional; conditions: SK-MEL-2, 48 h; in short: as §2
[1] = Cytotoxicity against stromal cells (unknown origin) assessed as reduction in cell viability by alamar blue assay; type: cell-based; conditions: read-out: LD50 (the source's name)
NCI-H522 = experiment: Growth inhibition of human NCI-H522 cells incubated for 48 hrs by sulforhodamine B assay; type: functional; conditions: NCI-H522, 48 h; in short: as §2
HCC 2998 = experiment: Growth inhibition of human HCC2998 cells incubated for 48 hrs by sulforhodamine B assay; type: functional; conditions: HCC 2998, 48 h; in short: as §2
HCT-15 = experiment: Growth inhibition of human HCT15 cells incubated for 48 hrs by sulforhodamine B assay; type: functional; conditions: HCT-15, 48 h; in short: as §2
CCRF-CEM = experiment: Growth inhibition of human CCRF-CEM cells incubated for 48 hrs by sulforhodamine B assay; type: functional; in short: as §2
SF-539 = experiment: Growth inhibition of human SF539 cells incubated for 48 hrs by sulforhodamine B assay; type: functional; conditions: SF-539, 48 h; in short: as §2
SK-MEL-5 [2] = experiment: Growth inhibition of human SK-MEL-5 cells at 10 uM after 48 hrs by sulforhodamine B assay relative to control; type: functional; conditions: SK-MEL-5, 48 h, values are per cent of control; in short: as §3
OVCAR-4 = experiment: Growth inhibition of human OVCAR4 cells incubated for 48 hrs by sulforhodamine B assay; type: functional; conditions: OVCAR-4, 48 h; in short: as §2
DU-145 = experiment: Growth inhibition of human DU145 cells incubated for 48 hrs by sulforhodamine B assay; type: functional; conditions: DU-145, 48 h; in short: as §2
MOLT-4 = experiment: Growth inhibition of human MOLT4 cells incubated for 48 hrs by sulforhodamine B assay; type: functional; conditions: MOLT-4, 48 h; in short: as §2
SW-620 = experiment: Growth inhibition of human SW620 cells incubated for 48 hrs by sulforhodamine B assay; type: functional; conditions: SW-620, 48 h; in short: as §1
SNB-75 = experiment: Growth inhibition of human SNB75 cells incubated for 48 hrs by sulforhodamine B assay; type: functional; conditions: SNB-75, 48 h; in short: as §1
LOX IMVI = experiment: Growth inhibition of human LOXIMVI cells incubated for 48 hrs by sulforhodamine B assay; type: functional; in short: as §2
RXF 393 = experiment: Growth inhibition of human RXF393 cells incubated for 48 hrs by sulforhodamine B assay; type: functional; conditions: RXF 393, 48 h; in short: as §2
OVCAR-3 = experiment: Growth inhibition of human OVCAR3 cells at 10 uM after 48 hrs by sulforhodamine B assay relative to control; type: functional; conditions: OVCAR-3, 48 h, values are per cent of control; in short: as §3
K562 = experiment: Growth inhibition of human K562 cells incubated for 48 hrs by sulforhodamine B assay; type: functional; conditions: K562, 48 h; in short: as §2
SK-MEL-5 [3] = experiment: Growth inhibition of human SK-MEL-5 cells incubated for 48 hrs by sulforhodamine B assay; type: functional; conditions: SK-MEL-5, 48 h; in short: as §1
A549 = experiment: Growth inhibition of human A549/ATCC cells incubated for 48 hrs by sulforhodamine B assay; type: functional; conditions: A549, 48 h; in short: as §2
NCI/ADR-RES = experiment: Growth inhibition of human NCI/ADR-RES cells incubated for 48 hrs by sulforhodamine B assay; type: functional; in short: as §2
HOP-92 = experiment: Growth inhibition of human HOP92 cells incubated for 48 hrs by sulforhodamine B assay; type: functional; conditions: HOP-92, 48 h; in short: as §2
SR = experiment: Growth inhibition of human SR cells incubated for 48 hrs by sulforhodamine B assay; type: functional; in short: as §1
SNB-19 = experiment: Growth inhibition of human SNB19 cells incubated for 48 hrs by sulforhodamine B assay; type: functional; conditions: SNB-19, 48 h; in short: as §1
Hs-578T = experiment: Growth inhibition of human Hs578T cells incubated for 48 hrs by sulforhodamine B assay; type: functional; in short: as §2
M14 = experiment: Growth inhibition of human M14 cells incubated for 48 hrs by sulforhodamine B assay; type: functional; conditions: M14, 48 h; in short: as §2
HT-29 = experiment: Growth inhibition of human HT-29 cells incubated for 48 hrs by sulforhodamine B assay; type: functional; conditions: HT-29, 48 h; in short: as §2
HL-60(TB) = experiment: Growth inhibition of human HL-60(TB) cells incubated for 48 hrs by sulforhodamine B assay; type: functional; conditions: HL-60, 48 h; in short: as §2
SF-268 = experiment: Growth inhibition of human SF268 cells incubated for 48 hrs by sulforhodamine B assay; type: functional; conditions: SF-268, 48 h; in short: as §2
MDA-MB-435 = experiment: Growth inhibition of human MDA-MB-435 cells incubated for 48 hrs by sulforhodamine B assay; type: functional; conditions: MDA-MB-435, 48 h; in short: as §2
KM12 = experiment: Growth inhibition of human KM12 cells at 10 uM after 48 hrs by sulforhodamine B assay relative to control; type: functional; conditions: KM12, 48 h, values are per cent of control; in short: as §3
SK-OV-3 = experiment: Growth inhibition of human SKOV3 cells incubated for 48 hrs by sulforhodamine B assay; type: functional; conditions: SK-OV-3, 48 h; in short: as §1

## COc1ccc(/C(=C/c2ccc3ccccc3c2)c2nnn[nH]2)cc1OC
UO-31
  GI50: 5590 nM
IGROV-1
  GI50: 4230 nM
A498
  growth, % of control at 10 µM: 14.5%
RPMI-8226
  GI50: 4020 nM
COLO 205
  GI50: 2270 nM
ACHN
  GI50: 11300 nM
MDA-MB-231
  GI50: 12500 nM
SF-295
  GI50: 1510 nM
786-0
  GI50: 5720 nM
NCI-H23
  GI50: 5290 nM
SK-MEL-2
  GI50: 4360 nM
[1]
  CC50: > 50000 nM
NCI-H522
  GI50: 1140 nM
HCC 2998
  GI50: 5200 nM
HCT-15
  GI50: 2920 nM
CCRF-CEM
  GI50: 3330 nM
SF-539
  GI50: 2380 nM
SK-MEL-5 [2]
  growth, % of control at 10 µM: 23.5%
OVCAR-4
  GI50: 7780 nM
DU-145
  GI50: 3530 nM
MOLT-4
  GI50: 4160 nM
SW-620
  GI50: 1360 nM
SNB-75
  GI50: 2510 nM
LOX IMVI
  GI50: 5630 nM
RXF 393
  GI50: 2480 nM
OVCAR-3
  growth, % of control at 10 µM: -17.3%
K562
  GI50: 670 nM
SK-MEL-5 [3]
  GI50: 4680 nM
A549
  GI50: 3800 nM
NCI/ADR-RES
  GI50: 1030 nM
HOP-92
  GI50: 4590 nM
SR
  GI50: 2230 nM
SNB-19
  GI50: 7840 nM
Hs-578T
  GI50: 2230 nM
M14
  GI50: 1900 nM
HT-29
  GI50: 2690 nM
HL-60(TB)
  GI50: 2560 nM
SF-268
  GI50: 6550 nM
MDA-MB-435
  GI50: 300 nM
KM12
  growth, % of control at 10 µM: 24.5%
SK-OV-3
  GI50: 3630 nM

## COc1ccc(/C=C(/c2cc(OC)c(OC)c(OC)c2)c2nnn[nH]2)cc1O
UO-31
  GI50: < 10 nM
IGROV-1
  GI50: < 10 nM
A498
  growth, % of control at 10 µM: -3.5%
RPMI-8226
  GI50: < 10 nM
COLO 205
  GI50: 970 nM
ACHN
  GI50: < 10 nM
MDA-MB-231
  GI50: < 10 nM
SF-295
  GI50: 5280 nM
786-0
  GI50: < 10 nM
NCI-H23
  GI50: < 10 nM
SK-MEL-2
  GI50: < 10 nM
[1]
  CC50: > 50000 nM
NCI-H522
  GI50: < 10 nM
HCC 2998
  GI50: < 10 nM
HCT-15
  GI50: < 10 nM
CCRF-CEM
  GI50: < 10 nM
SF-539
  GI50: < 10 nM
SK-MEL-5 [2]
  growth, % of control at 10 µM: -54%
OVCAR-4
  GI50: < 10 nM
DU-145
  GI50: < 10 nM
MOLT-4
  GI50: < 10 nM
SW-620
  GI50: < 10 nM
SNB-75
  GI50: < 10 nM
LOX IMVI
  GI50: < 10 nM
RXF 393
  GI50: < 10 nM
OVCAR-3
  growth, % of control at 10 µM: -8.5%
K562
  GI50: < 10 nM
SK-MEL-5 [3]
  GI50: < 10 nM
A549
  GI50: < 10 nM
NCI/ADR-RES
  GI50: < 10 nM
HOP-92
  GI50: < 10 nM
SR
  GI50: < 10 nM
SNB-19
  GI50: < 10 nM
Hs-578T
  GI50: < 10 nM
M14
  GI50: < 10 nM
HT-29
  GI50: 2200 nM
HL-60(TB)
  GI50: < 10 nM
SF-268
  GI50: < 10 nM
MDA-MB-435
  GI50: < 10 nM
KM12
  growth, % of control at 10 µM: -1.73%
SK-OV-3
  GI50: < 10 nM
